Bioassay records deposited in PubChem by several laboratories.
FLuc inh counter = inhibits firefly luciferase, flagging false hits in luciferase inhibition screens. ATPLite firefly luciferase biochemical luminescence, 10 min. inhibition, % at 10 µM. 200,000 compounds, 1.5% hits. AID 1006;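 active means inhibition above about 50% when tested at 10 µM, limit read from the data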
PKD1 inh = inhibitors of human PKD1 kinase | 200,000 compounds, 0.056% hits | inhibition, % (concentration not given with the values) | AID 797 | PKD1 kinase fluorescence polarization assay | Q15139; in the data active means inhibition above about 50%
FLuc act counter = firefly luciferase counter-screen for stimulation assays. P08659. ATPlite luciferase biochemical, luminescence, 10 min; 0 = ATP-free wells, 1 = DMSO control. activation factor at 10 µM. 200,000 tested, under 10 active. AID 1027;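 active means luciferase activation factor, scaled between plate controls, of at least 2 with compound at 10 µM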
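System: Luciferase/luciferin detection reagent, cell-free biochemical luciferase assay | Medium: PBS buffer for ATP | Dosing: Test compounds dosed from 2 mM stocks in 100% DMSO | Timing: 10 min at ambient temperature | Signal: Luminescence measurement of luciferase light output | Evaluation: Luciferase activation, seen as luminescence increase over controls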
PPC-1+TRAIL kill = kills PPC-1 cancer cells in the presence of TRAIL | cell killing (% activity), % at 4 µM or 5 µM | PPC-1 cells + TRAIL, ATPLite viability luminescence | 220,000 compounds, 0.41% hits;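 active means cell killing above 50% in the first pass at 4 µM, then a duplicate retest at 5 µM averaging 50% or more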
C8 TRAIL sens = caspase-8 TRAIL sensitization. NB7+C8 cells + TRAIL, ATPlite viability luminescence. inhibition (viability loss, TRAIL sensitization), % at 10 µM. 360,000 compounds, 1% hits;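 active means compounds causing at least 50% loss of cell viability in the single-dose screen, relative to plate controls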
Wee1 degr inh = inhibitors of human Wee1 degradation | HeLa Luc-Wee1K328M stability, luciferase luminescence; 100% = proteasome inhibitor MG132 effect | P30291 | 220,000 compounds, 1.2% hits | reporter increase, % at 5 µM;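 active means activation above the mean of all tested compounds plus 3 SD, set per screening run, cut at about 8.8% in these data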;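 further: cells exposed to compound for 20 h before luminescence read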
Target sequence (P30291 whole entry K328M): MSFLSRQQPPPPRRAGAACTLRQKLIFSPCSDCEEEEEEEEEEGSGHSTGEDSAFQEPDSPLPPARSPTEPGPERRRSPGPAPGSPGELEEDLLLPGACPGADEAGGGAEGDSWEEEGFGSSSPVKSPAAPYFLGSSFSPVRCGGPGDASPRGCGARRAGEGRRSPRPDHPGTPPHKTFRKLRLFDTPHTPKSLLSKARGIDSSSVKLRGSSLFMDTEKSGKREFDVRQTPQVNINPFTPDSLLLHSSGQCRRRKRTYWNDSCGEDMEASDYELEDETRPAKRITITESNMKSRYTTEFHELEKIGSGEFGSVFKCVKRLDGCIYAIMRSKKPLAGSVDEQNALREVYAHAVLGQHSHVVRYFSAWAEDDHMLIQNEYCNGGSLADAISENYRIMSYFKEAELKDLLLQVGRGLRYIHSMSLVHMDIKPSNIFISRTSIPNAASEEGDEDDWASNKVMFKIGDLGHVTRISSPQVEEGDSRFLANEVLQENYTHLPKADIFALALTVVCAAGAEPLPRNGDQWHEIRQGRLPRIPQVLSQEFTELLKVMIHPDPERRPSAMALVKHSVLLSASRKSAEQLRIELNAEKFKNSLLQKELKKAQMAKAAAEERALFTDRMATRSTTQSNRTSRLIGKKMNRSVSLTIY
Large screens that a line does not name were inactive. Rows were chosen to be rich in hits. Some 2.2% of all compounds tested hit in one or more screens of this group.

Cn1cnc([N+](=O)[O-])c1Sc1nc(N)nc2c1ncn2C1CC(O)C(CO)O1 (stereo not given)	C8 TRAIL sens 71.8 (no result: FLuc inh counter, PKD1 inh, FLuc act counter, PPC-1+TRAIL kill, Wee1 degr inh)
Cn1cnc([N+](=O)[O-])c1Sc1nc(N)nc2c1ncn2C1OC(CO)C(O)C1O (stereo not given)	C8 TRAIL sens 70.5 (no result: FLuc inh counter, PKD1 inh, FLuc act counter, PPC-1+TRAIL kill, Wee1 degr inh)
O=C(COC(=O)c1cc(=O)[nH]c2ccccc12)Nc1ccc(Cl)cn1	none (no result: FLuc inh counter, PKD1 inh, FLuc act counter, PPC-1+TRAIL kill, Wee1 degr inh)
Oc1ccc(-c2csc(Nc3ncccn3)n2)cc1O	FLuc inh counter 53
CN(C)c1ccc(N=Nc2nccs2)cc1	C8 TRAIL sens 77.2 (no result: FLuc inh counter, PKD1 inh, FLuc act counter, PPC-1+TRAIL kill, Wee1 degr inh)
Cc1ccc(C)c(/C=C2\N=C(c3ccccc3F)OC2=O)c1	none (no result: FLuc inh counter, PKD1 inh, FLuc act counter, PPC-1+TRAIL kill, Wee1 degr inh)
O=C(CSc1ncnc2ccccc12)c1cccs1	FLuc inh counter 70.1
CCOC(=O)[C@]12CCC=C1N(Cc1ccc3c(c1)OCO3)C(=O)[C@H](CC(=O)NCc1ccccc1)C2	none (no result: FLuc inh counter, PKD1 inh, FLuc act counter, PPC-1+TRAIL kill, Wee1 degr inh)
Cn1c(COc2ccc(Cl)cc2Cl)nnc1SCC(=O)NCC1CCCO1 (stereo not given)	none (no result: FLuc inh counter, PKD1 inh, FLuc act counter, PPC-1+TRAIL kill, Wee1 degr inh)
Cc1ccc(S(=O)(=O)N2CCCCC2)cc1NC(=O)C1COc2ccccc2O1 (stereo not given)	none (no result: FLuc inh counter, PKD1 inh, FLuc act counter, PPC-1+TRAIL kill, Wee1 degr inh)
O=C(c1ccc(Cn2c(=S)[nH]c3ccc(Br)cc3c2=O)cc1)N1CCN(C2CCCCC2)CC1	none (no result: PPC-1+TRAIL kill)
CC(=O)Nc1cccc(-c2csc(Nc3ccc(C)cn3)n2)c1	FLuc inh counter 71, C8 TRAIL sens 64
CN(Cc1ccsc1)C(=O)CCc1nnc(Cc2c[nH]c3ccccc23)o1	none (no result: PPC-1+TRAIL kill)
CCc1ccccc1C1C(=O)c2ccccc2C1=O	C8 TRAIL sens 48 (no result: FLuc inh counter, PKD1 inh, FLuc act counter, PPC-1+TRAIL kill, Wee1 degr inh)
COc1cc(/C=N/NC(=O)c2cccc(S(=O)(=O)N3CCCCC3)c2)cc(Br)c1O	none
CCCc1cc(C(=O)N/N=C/c2ccc(CC)s2)c2ccccc2n1	C8 TRAIL sens 51
COc1cccc(C(=O)N=c2sc3c(C)ccc(OC)c3n2C)c1	none (no result: PKD1 inh, Wee1 degr inh)
CN(C)CCCNC(=O)C[C@H]1C[C@H](C(=O)N2CCCCC2)[C@@]2(CCc3ccccc3)c3[nH]c4ccc(Cl)cc4c3CCN2C1=O	C8 TRAIL sens 66 (no result: FLuc inh counter, PKD1 inh, FLuc act counter, PPC-1+TRAIL kill, Wee1 degr inh)
Cc1ccc2nc(NC(=O)c3ccc(NS(=O)(=O)c4cccs4)cc3)sc2c1	none
C=CCN(c1ccccc1OC)S(=O)(=O)c1cccc(C(=O)NCc2cccs2)c1	none (no result: FLuc inh counter, PKD1 inh, FLuc act counter, PPC-1+TRAIL kill, Wee1 degr inh)
Cc1ccc(-c2csc(Nc3ccccn3)n2)cc1	C8 TRAIL sens 62 (no result: FLuc inh counter, PKD1 inh, FLuc act counter, PPC-1+TRAIL kill, Wee1 degr inh)
Cc1ccc(SC2=C(N(C)C)C(=O)c3ccccc3C2=O)cc1	none (no result: FLuc inh counter, PKD1 inh, FLuc act counter, PPC-1+TRAIL kill, Wee1 degr inh)
O=C1/C(=N\S(=O)(=O)c2cccs2)C([n+]2ccccc2)=C([O-])c2ccccc21	none (no result: FLuc inh counter, PKD1 inh, FLuc act counter)
O=C(CSc1n[nH]c(-c2ccncc2)n1)Nc1ccc(Br)cc1	none (no result: FLuc inh counter, PKD1 inh, FLuc act counter, PPC-1+TRAIL kill, Wee1 degr inh)
COc1ccc(Cl)cc1NC(=O)Cn1c(=O)oc2ccccc21	none (no result: FLuc inh counter, PKD1 inh, FLuc act counter, PPC-1+TRAIL kill, Wee1 degr inh)
O=S(=O)(Nc1cc(S(=O)(=O)N2CCOCC2)ccc1NCC1CCCO1)c1ccccc1 (stereo not given)	none (no result: FLuc inh counter, PKD1 inh, FLuc act counter, PPC-1+TRAIL kill, Wee1 degr inh)
O=C1c2ccccc2C(=O)N1CC(O)COc1ccccc1Cl (stereo not given)	none (no result: FLuc inh counter, PKD1 inh, FLuc act counter, PPC-1+TRAIL kill, Wee1 degr inh)
CCCC(C(=O)NC(C)(C)C)N(CC1CCCO1)C(=O)c1snc(C(N)=O)c1N (stereo not given)	Wee1 degr inh 9.4
Cc1cccc(N2CCN(C(=S)Nc3ccc4nc(N5CCN(C)CC5)cc(C)c4c3)CC2)c1C	C8 TRAIL sens 93 (no result: PPC-1+TRAIL kill)
COc1cccc(NC(=O)c2ccc3c(c2)CCCC3)c1	C8 TRAIL sens 65 (no result: FLuc inh counter, PKD1 inh, FLuc act counter, PPC-1+TRAIL kill, Wee1 degr inh)
COc1cccc(/C=N/N2CCOCC2)c1O	FLuc inh counter 63
Cc1cccc(N2CCN(C(=S)Nc3ccc4nc(N5CCN(C)CC5)cc(C)c4c3)CC2C)c1 (stereo not given)	C8 TRAIL sens 67
CC1(Cc2cccc(C(N)=O)c2)C(=O)Nc2c(Cl)cccc21 (stereo not given)	none (no result: FLuc inh counter, PKD1 inh, FLuc act counter, PPC-1+TRAIL kill, Wee1 degr inh)
[O-][n+]1ccccc1SC/C=C/c1ccccc1	Wee1 degr inh 10
Cc1cccc(/C=N\NC(=O)c2ccc(Cl)cc2)c1O	C8 TRAIL sens 55.0
O=C(c1ccc(NS(=O)(=O)c2ccc(F)cc2)cc1)N1CCC1	none (no result: FLuc inh counter, PKD1 inh, FLuc act counter, PPC-1+TRAIL kill, Wee1 degr inh)
Cc1cccc(-c2cnn(-c3ccccc3)c2N)c1	none (no result: FLuc inh counter, PKD1 inh, FLuc act counter, PPC-1+TRAIL kill, Wee1 degr inh)
Nc1c(Br)cc(Br)c2c1C(=O)c1c(cccc1S(=O)(=O)O)C2=O	none (no result: FLuc inh counter, PKD1 inh, FLuc act counter, PPC-1+TRAIL kill, Wee1 degr inh)
COc1ccc(NC(=O)c2ccc(C)cc2)cc1	C8 TRAIL sens 68 (no result: FLuc inh counter, PKD1 inh, FLuc act counter, PPC-1+TRAIL kill, Wee1 degr inh)
COc1cccc(C=Nc2ccc3c(c2)OCCO3)c1O	FLuc inh counter 96
CCCN1C(=O)/C(=C/c2ccc(C)s2)SC1=Nc1ccc(OC)cc1	none
